Results taken from ChEMBL document CHEMBL1148898, “New ring C-seco limonoids from Brazilian Melia azedarach and their cytotoxic activity” (J Nat Prod, 2004).
The source made the active and inactive calls. The calls are words filed in the database; no cut-off is given here.

Legend:
[1] = Toxicity in brine shrimp at 100 ug/mL; type: organism-based; details: artemia, in vivo; read-out: Activity
[2] = system: HeLa S3; test: (§1) Cytotoxicity against human HeLaS3 cells after 72 hrs by WST1 assay; type: functional, cell-based
How it was run: (§2)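 HeLa S3 cells seeded at 500 cells/well in minimum essential medium and cultured overnight. Compounds then added at final concentrations of 0.1, 1, 10 and 100 µM and incubated 72 h. WST-1 (Cell Counting Kit) added per manufacturer's protocol, followed by a further 2 h incubation. Absorbance read at 450 nm.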

[3] = as §1; type: functional, cell-based; details: HeLa S3, 72 h; how it was run: as §2

Row | Compound | mortality at 100 ug/mL [1] | Activity [2] | IC50 [3]
1 | COC(=O)C[C@@H]1[C@]2(C)C3=C(C)[C@H](c4ccoc4)C[C@H]3O[C@@H]2[C@H](OC(C)=O)[C@H]2[C@](C)(C=O)[C@H](O)C[C@H](OC(=O)/C=C/c3ccccc3)[C@]12C | 100% | inactive | 
2 | COC(=O)C[C@@H]1[C@]2(C)C3=C(C)[C@H](c4ccoc4)C[C@H]3O[C@@H]2[C@H](OC(C)=O)[C@H]2[C@](C)(C=O)[C@H](O)C[C@H](OC(=O)c3ccccc3)[C@]12C | 100% | inactive | 
3 | C/C=C(\C)C(=O)O[C@@H]1[C@@H]2OC[C@]3(C)[C@H](OC(C)=O)C[C@H](OC(=O)c4ccccc4)[C@@](C)([C@@H]23)[C@H]2CC(=O)O[C@H]3C[C@@H](c4ccoc4)C(C)=C3[C@]12C [1-O-DEACETYL-1-O-BENZOYLOHCHINOLIDE B] | 100% |  | 33 µM
4 | C/C=C(\C)C(=O)O[C@H]1C[C@@H](OC(C)=O)[C@@]2(C)CO[C@H]3[C@@H](OC(=O)c4ccccc4)[C@@]4(C)C5=C(C)[C@H](c6ccoc6)C[C@@H]5OC(=O)C[C@@H]4[C@]1(C)[C@@H]32 [1-O-DEACETYL-1-O-TIGLOYLOHCHINOLIDE A] | 100% |  | 29.7 µM
5 | C/C=C(\C)C(=O)O[C@@H]1[C@@H]2OC[C@]3(C)[C@H](OC(C)=O)C[C@H](OC(=O)/C(C)=C/C)[C@@](C)([C@@H]23)[C@H]2CC(=O)O[C@H]3C[C@@H](c4ccoc4)C(C)=C3[C@]12C [1-O-DEACETYL-1-O-TIGLOYLOHCHINOLIDE B] | 100% |  | 33.8 µM
6 | CC(=O)O[C@@H]1C[C@H](O)[C@@]2(C)[C@H]3[C@@H](OC[C@]13C)[C@@H](OC(=O)c1ccccc1)[C@@]1(C)C3=C(C)[C@H](c4ccoc4)C[C@@H]3OC(=O)C[C@@H]12 [1-O-DEACETYLOHCHINOLIDE A] | 100% |  | 2.4 µM
7 | C/C=C(\C)C(=O)O[C@@H]1[C@@H]2OC[C@]3(C)[C@H](OC(C)=O)C[C@H](O)[C@@](C)([C@@H]23)[C@H]2CC(=O)O[C@H]3C[C@@H](c4ccoc4)C(C)=C3[C@]12C [1-O-DEACETYLOHCHINOLIDE B] | 100% |  | 0.1 µM
8 | O=c1[nH]cc(F)c(=O)[nH]1 [FLUOROURACIL] |  |  | 5.4 µM
9 | C/C=C(\C)C(=O)O[C@H]1C[C@@H](O)[C@@](C)(C=O)[C@@H]2[C@@H](OC(C)=O)[C@H]3O[C@@H]4C[C@@H](c5ccoc5)C(C)=C4[C@@]3(C)[C@@H](CC(=O)OC)[C@@]12C [OHCHINOLAL] | 100% | inactive | 
10 | CC(=O)O[C@H]1C[C@@H](OC(C)=O)[C@@]2(C)CO[C@H]3[C@@H](OC(=O)c4ccccc4)[C@@]4(C)C5=C(C)[C@H](c6ccoc6)C[C@@H]5OC(=O)C[C@@H]4[C@]1(C)[C@@H]32 [OHCHNOLIDE A] | 100% | inactive | 
11 | C/C=C(\C)C(=O)O[C@@H]1[C@@H]2OC[C@]3(C)[C@H](OC(C)=O)C[C@H](OC(C)=O)[C@@](C)([C@@H]23)[C@H]2CC(=O)O[C@H]3C[C@@H](c4ccoc4)C(C)=C3[C@]12C [OHCHNOLIDE B] | 100% |  | 40.5 µM
